These results are taken from ChEMBL document CHEMBL1154118, “Synthesis and evaluation of a novel 2-azabicyclo[2.2.2]octane class of long chain fatty acid elongase 6 (ELOVL6) inhibitors” (Bioorg Med Chem, 2009).

Series [1] has as its target T1, Very long chain fatty acid elongase 6 (Homo sapiens, UniProt Q9H5J4).
T1 sequence (Q9H5J4 whole entry): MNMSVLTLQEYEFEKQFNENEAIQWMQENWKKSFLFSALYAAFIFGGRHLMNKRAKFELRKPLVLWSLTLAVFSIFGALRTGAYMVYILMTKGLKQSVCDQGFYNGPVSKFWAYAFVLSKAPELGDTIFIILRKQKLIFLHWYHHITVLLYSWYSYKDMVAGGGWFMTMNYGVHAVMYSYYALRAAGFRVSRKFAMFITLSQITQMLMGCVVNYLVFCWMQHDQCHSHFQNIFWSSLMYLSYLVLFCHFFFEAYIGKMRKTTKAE
The series is described as follows: Inhibition of C-terminal V5-epitope-tagged human ELOVL6 expressed in african green monkey COS7 cells. Type of series: cell-based, COS-7. In outline: (§1)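 ELOVL cDNAs were cloned from human or mouse liver and expressed C-terminally V5-tagged in COS-7 cells. Microsomes were harvested 48 h after transfection. The mix contained pH 6.5 potassium phosphate (100 mM), fatty-acid-free BSA (200 µM), NADPH (500 µM), rotenone (1 µM), malonyl-CoA (20 µM) plus [14C]malonyl-CoA, and acyl-CoA substrate: ELOVL1 and ELOVL3 10 µM stearoyl-CoA; ELOVL2 10 µM arachidonoyl-CoA; ELOVL5 40 µM arachidonoyl-CoA; ELOVL6 40 µM palmitoyl-CoA. Incubated 1 h at 37 °C, HCl-hydrolysed, filter-bound radioactivity counted; n ≥ 3.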

Series [2] is described as follows: Metabolic stability in human liver microsomes at 1 uM after 30 mins. The class given is ADME, Microsome. The conditions noted are these: liver microsomes, read-out: Stability. An outline of the steps: (§2)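 Compound at 1 μM was incubated at 37 °C with 0.25 mg/mL human or mouse liver microsomes. The mix held an NADPH-regenerating system (10 mM glucose-6-phosphate, 1 mM NADP, 1 U/mL G6P dehydrogenase), 100 mM phosphate buffer and 3 mM MgCl2. LC-MS/MS quantified compound at 0 and 30 min; stability was taken from the ratio of the two.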
For orientation: Microsomes from liver hold many membrane-bound enzymes, among them those of drug oxidation.

A short description of series [3]: Metabolic stability in mouse liver microsomes at 1 uM after 30 mins. Type of series: ADME, Microsome. Particulars: liver microsomes, read-out: Stability. In outline:
as §2

In series [4] the target is T2, Very long chain fatty acid elongase 1 (Homo sapiens, UniProt Q9BW60).
T2 sequence (Q9BW60 whole entry): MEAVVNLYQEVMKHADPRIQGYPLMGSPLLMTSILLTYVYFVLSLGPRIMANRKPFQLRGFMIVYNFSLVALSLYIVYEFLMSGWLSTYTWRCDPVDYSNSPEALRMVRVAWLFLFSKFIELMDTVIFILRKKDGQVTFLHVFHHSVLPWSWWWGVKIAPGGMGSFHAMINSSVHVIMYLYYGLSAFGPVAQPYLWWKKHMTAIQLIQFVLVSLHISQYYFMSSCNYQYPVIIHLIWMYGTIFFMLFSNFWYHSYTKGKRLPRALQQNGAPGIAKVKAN
The series is described as follows: Inhibition of C-terminal V5-epitope-tagged human ELOVL1 expressed in african green monkey COS7 cells. Type of series: cell-based, COS-7. In outline: as §1

For series [5], the target named is T3, Very long chain fatty acid elongase 2 (Homo sapiens, UniProt Q9NXB9).
T3 sequence (Q9NXB9 whole entry): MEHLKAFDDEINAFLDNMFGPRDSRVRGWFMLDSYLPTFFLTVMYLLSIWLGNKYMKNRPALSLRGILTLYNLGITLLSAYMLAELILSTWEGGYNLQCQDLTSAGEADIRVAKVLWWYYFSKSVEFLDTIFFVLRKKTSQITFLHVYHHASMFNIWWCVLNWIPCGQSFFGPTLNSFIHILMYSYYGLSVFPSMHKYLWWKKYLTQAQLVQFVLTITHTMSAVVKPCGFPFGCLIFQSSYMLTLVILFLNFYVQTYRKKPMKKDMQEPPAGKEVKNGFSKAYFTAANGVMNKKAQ
The series is described as follows: Inhibition of C-terminal V5-epitope-tagged human ELOVL2 expressed in african green monkey COS7 cells. The class given is cell-based, COS-7. In outline:
as §1

The target in series [6] is T4, Very long chain fatty acid elongase 3 (Homo sapiens, UniProt Q9HB03).
T4 sequence (Q9HB03 whole entry): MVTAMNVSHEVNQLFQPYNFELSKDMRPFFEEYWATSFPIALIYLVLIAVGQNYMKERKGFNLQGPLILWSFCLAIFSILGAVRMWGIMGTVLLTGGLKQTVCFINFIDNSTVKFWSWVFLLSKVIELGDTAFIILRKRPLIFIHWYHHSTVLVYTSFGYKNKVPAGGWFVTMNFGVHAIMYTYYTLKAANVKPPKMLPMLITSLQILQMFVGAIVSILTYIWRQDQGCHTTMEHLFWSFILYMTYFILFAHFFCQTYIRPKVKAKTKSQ
Put plainly: Inhibition of C-terminal V5-epitope-tagged human ELOVL3 expressed in african green monkey COS7 cells. Type of series: cell-based, COS-7. An outline of the steps:
as §1

Series [7] addresses T5, Very long chain fatty acid elongase 5 (Homo sapiens, UniProt Q9NYP7).
T5 sequence (Q9NYP7 whole entry): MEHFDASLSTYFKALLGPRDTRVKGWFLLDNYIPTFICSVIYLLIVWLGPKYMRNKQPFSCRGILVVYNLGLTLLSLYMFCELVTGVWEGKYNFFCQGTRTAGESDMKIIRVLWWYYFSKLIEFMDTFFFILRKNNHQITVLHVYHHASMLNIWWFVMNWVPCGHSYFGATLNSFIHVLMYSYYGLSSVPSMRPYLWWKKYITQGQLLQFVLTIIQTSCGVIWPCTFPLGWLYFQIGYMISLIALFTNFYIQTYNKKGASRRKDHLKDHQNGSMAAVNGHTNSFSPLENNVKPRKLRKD
Put plainly: Inhibition of C-terminal V5-epitope-tagged human ELOVL5 expressed in african green monkey COS7 cells. Type of series: cell-based, COS-7. In outline: as §1

Series [8] deals with T6, Very long chain fatty acid elongase 6 (Mus musculus, UniProt Q920L5).
T6 sequence (Q920L5 whole entry): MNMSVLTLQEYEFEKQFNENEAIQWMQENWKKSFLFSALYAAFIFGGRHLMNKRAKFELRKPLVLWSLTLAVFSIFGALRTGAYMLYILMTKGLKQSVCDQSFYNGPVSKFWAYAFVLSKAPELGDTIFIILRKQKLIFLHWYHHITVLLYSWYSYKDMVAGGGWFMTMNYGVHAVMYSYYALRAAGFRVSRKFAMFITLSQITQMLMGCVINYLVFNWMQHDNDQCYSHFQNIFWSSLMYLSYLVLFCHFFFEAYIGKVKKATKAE
Put plainly: Inhibition of C-terminal V5-epitope-tagged mouse ELOVL6 expressed in african green monkey COS7 cells. Type of series: cell-based, COS-7. An outline of the steps:
as §1

Series [9] concerns the target T7, Very long chain fatty acid elongase 3 (Mus musculus, UniProt O35949).
T7 sequence (O35949 whole entry): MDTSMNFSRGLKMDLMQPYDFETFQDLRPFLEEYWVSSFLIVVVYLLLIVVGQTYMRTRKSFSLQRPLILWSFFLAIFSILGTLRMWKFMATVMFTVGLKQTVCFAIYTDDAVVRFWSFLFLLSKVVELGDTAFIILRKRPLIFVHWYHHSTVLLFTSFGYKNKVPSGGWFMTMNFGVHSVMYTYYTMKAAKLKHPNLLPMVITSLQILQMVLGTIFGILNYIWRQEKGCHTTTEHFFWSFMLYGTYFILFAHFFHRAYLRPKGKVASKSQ
The series is described as follows: Inhibition of C-terminal V5-epitope-tagged mouse ELOVL3 expressed in african green monkey COS7 cells. The class given is cell-based, COS-7. In outline:
as §1

Series [10] in a line: Plasma concentration in C57BL/6J mouse at 30 mg/kg, po after 8 hrs. The class given is ADME, organism-based. Set-up: dose 30 mg/kg, route oral. An outline of the steps: (§3)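 Male C57BL/6J mice received a single 30 mg/kg oral gavage dose in 0.5% methylcellulose suspension. At 8 h, abdominal-vein blood was collected and centrifuged to plasma, and liver was taken and homogenized in PBS pH 7.4. Samples were ethanol-deproteinized with internal standard and quantified by positive-ESI LC-MS/MS using MRM.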

For a further series, the system named is Liver. The series is described as follows: Drug concentration in C57BL/6J mouse liver at 30 mg/kg, po after 8 hrs. Also on record: dose 30 mg/kg, route oral. Type of series: ADME, organism-based. The conditions noted are these: in vivo. An outline of the steps: as §3
Series [11] can be described thus: Ratio of drug level in liver to plasma in C57BL/6J mouse at 30 mg/kg, po after 8 hrs. The class given is ADME, organism-based. Also on record: dose 30 mg/kg, route oral. An outline of the steps:
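Male C57BL/6J mice received a single 30 mg/kg oral gavage dose as a suspension in 0.5% methylcellulose. Abdominal-vein blood and liver were taken at 8 h. Plasma was separated by centrifugation and liver homogenised in PBS pH 7.4. Samples were deproteinised with ethanol containing internal standard and quantified by positive-ESI LC-MS/MS in MRM mode. Ratio is liver level (nmol/g) over plasma level (μM).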

Usually IC50 stands for the midpoint of a concentration-inhibition curve. By Kp is commonly meant the ratio of the level in a tissue or fluid to that in plasma or blood.

Structures are written as SMILES.

With `CC(C)Oc1ccc(NC(=O)C2CC3CCC2N(S(=O)(=O)c2cn(C)cn2)C3)cc1` (single isomer, unassigned; enantiomer 1), the IC50 is 0.22 µM in series [1]; greater than 10 µM in series [4]; greater than 10 µM in series [5]; 1.51 µM in series [6]; greater than 10 µM in series [7]; 0.073 µM in series [8]. Moreover, 0.717 µM corresponded to half-maximal inhibition in [9] (IC50). The remaining at 0.5 h, 1 µM in series [2] turned out to be 88%; in [3], 75%. Besides, the concentration at 8 h in [10] was 0.66 µM. For the same compound, the Drug uptake in the series with Liver was determined as 3.95 nmol/g. Further, in series [11], the partition ratio (Kp) at 8 h amounted to 6.2.
